In data set [1] the test system is Human immunodeficiency virus 1. Nature of the data set: Antiviral activity against HIV1 3B infected in human MT2 cells after 5 days by chemiluminescence in presence of fetal bovine serum. In kind it is functional, organism-based. Particulars: Human immunodeficiency virus 1, 3B, MT2, 120 h. The essentials:
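HIV-1 IIIB infected MT-2 cells at m.o.i. 0.01 for 3 h, then ~1.5 × 10⁴ cells per well were added to 9 fivefold serial drug dilutions in triplicate in medium with 10% FBS. Plates ran 5 days at 37 °C. CellTiter-Glo was added with 10 min room-temperature lysis, and chemiluminescence was read. Values are means of at least two experiments.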

Data set [2] can be described thus: Inhibition of HIV integrase strand transfer activity. More on the design: species or system Human immunodeficiency virus. A digest of the protocol: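 Strand transfer was run with biotinylated donor DNA bound to streptavidin-coated plates and DIG-tagged target DNA. Values are means of at least two experiments.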
Data set [3] can be described thus: Oral bioavailability in rat. As to conditions: in vivo. In kind it is ADME, organism-based. A digest of the protocol: (§1)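 Rats and dogs received compound as free parent in solution (EtOH, PG, PEG400 and citric acid), at pH 3.3 for iv and pH 2.2 for oral dosing. Half-life and total body clearance come from the iv groups. Oral F (%) is from po versus iv AUC. Values are means of three animals per study.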

The test system of data set [4] is Human immunodeficiency virus 1. The data set is described as follows: Antiviral activity against HIV1 3B infected in human MT2 cells after 5 days by chemiluminescence in presence of human serum albumin. Type of data set: functional, organism-based. Particulars: Human immunodeficiency virus 1, 3B, MT2, 120 h. The essentials:
(§2)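 Same MT-2/HIV-1 IIIB 5-day CellTiter-Glo chemiluminescence assay in 10% FBS, with physiological HSA (35 mg/ml) and α1-AGP (1.5 mg/ml) added. Shift fold is EC50 with these serum proteins divided by EC50 in 10% FBS alone.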

Data set [5] is described as follows: Clearance in iv dosed rat. As to conditions: in vivo. Type of data set: ADME, organism-based. A digest of the protocol:
as §1

A short description of data set [6]: Clearance in iv dosed dog. Type of data set: ADME, organism-based, Canis lupus familiaris. As to conditions: in vivo. The essentials: as §1
Data set [7] is described as follows: Oral bioavailability in dog. As to conditions: in vivo. In kind it is ADME, organism-based, Canis lupus familiaris. The essentials: as §1
A short description of data set [8]: Half life in iv dosed dog. In kind it is ADME, organism-based, Canis lupus familiaris. Particulars: in vivo. A digest of the protocol: as §1
Data set [9] in a line: Half life in iv dosed rat. In kind it is ADME, organism-based. Particulars: in vivo. A digest of the protocol: as §1
For data set [10], the system named is Human immunodeficiency virus 1. Nature of the data set: Ratio of EC50 for HIV1 3B in presence of human serum proteins to EC50 for HIV1 3B in presence of fetal bovine serum. Type of data set: functional. A digest of the protocol: as §2

As for `CN(c1c2c(c(O)c3ncccc13)C(=O)N(Cc1ccccc1)C2)S(C)(=O)=O`, the EC50 (in general, the concentration at which the effect is half-maximal) in data set [1] is 35 nM. Moreover, half-maximal inhibition in data set [2] (IC50) required 120 nM.
`CN(c1c2c(c(O)c3ncccc13)C(=O)N(Cc1ccc(F)cc1)C2)S(C)(=O)=O`: the bioavailability – broadly, dose-corrected exposure relative to a reference, in per cent – in data set [3] stood at 15%; in data set [7], 45%. The EC50 came out at 11.4 nM in [4] and 1.7 nM in data set [1]. Besides, the clearance (as a rule, the rate of elimination divided by the concentration) is 4.67 mL/min/kg in data set [5] and 6.67 mL/min/kg in data set [6]. Also, the values for the half-life in data set [8] and in [9] were 7 h and 1.1 h, respectively. Moreover, in data set [2], inhibition was half-maximal at 28 nM (IC50). In addition, the “Ratio EC50” value in [10] stood at 6.7.
Regarding `Cc1nnc(C(=O)NC(C)(C)c2nc(C(=O)NCc3ccc(F)cc3)c(O)c(=O)n2C)o1` [RALTEGRAVIR], the values for the concentration for a half-maximal effect (EC50) in data set [4] and in data set [1] were 20 nM and 4 nM, respectively. Besides, in data set [2], the IC50 (usually the concentration at which inhibition is half-maximal) was determined as 40 nM.
As to `CC(=O)Nc1cc(F)ccc1CN1Cc2c(c(O)c3ncccc3c2N(C)S(C)(=O)=O)C1=O`, in data set [1], the EC50 was 52 nM. Further, in [2], the IC50 amounted to 5 nM.
Take `CN(c1c2c(c(O)c3ncccc13)C(=O)N(Cc1ccc(F)c(Cl)c1)C2)S(C)(=O)=O`: the results for the bioavailability in data set [3] and in [7] were 7% and 41%, respectively. Further, the values for the EC50 in data set [4] and in [1] were 12 nM and 3.5 nM, respectively. Further, the clearance in data set [5] is 3.83 mL/min/kg; in [6] it was 2.5 mL/min/kg. Also, the half-life (as a rule, the time needed for the level to fall by half in the phase considered) in [8] is 7.13 h; in data set [9], 1.36 h. This molecule also gave an IC50 in data set [2] of 52 nM. The “Ratio EC50” value in [10] was 3.4.
Take `CN(c1c2c(c(O)c3ncccc13)C(=O)N(Cc1cc(Cl)c(F)cc1F)C2)S(C)(=O)=O`: the bioavailability was found to be 9% in data set [3] and 79% in data set [7]. Besides, the EC50 was determined as 17 nM in data set [4] and 6 nM in data set [1]. In addition, the values for the clearance in data set [5] and in data set [6] were 4.83 mL/min/kg and 0.333 mL/min/kg, respectively. In addition, the half-life in [8] was 16 h; in [9], 1.38 h. This molecule yielded an IC50 in data set [2] of 39 nM. The “Ratio EC50” value in data set [10] was found to be 2.8.
As to `CN(c1c2c(c(O)c3ncccc13)C(=O)N(Cc1cccc(Cl)c1F)C2)S(C)(=O)=O`, the values for the EC50 in data set [4] and in [1] were 18 nM and 6 nM, respectively. Further, in data set [2], the IC50 was 61 nM. The “Ratio EC50” value in data set [10] stood at 3.
In the same order, the values of `CN(c1c2c(c(O)c3ncccc13)C(=O)N(Cc1ccc(F)c(Cl)c1F)C2)S(C)(=O)=O` are 18 nM, 5 nM, 135 nM and 3.6.
In the same order, the values of `CNC(=O)c1cc(F)ccc1CN1Cc2c(c(O)c3ncccc3c2N(C)S(C)(=O)=O)C1=O` are 90 nM, 32 nM, 74 nM and 2.8.

Source of the values: ChEMBL document CHEMBL1153964, “Tricyclic HIV integrase inhibitors V. SAR studies on the benzyl moiety” (Bioorg Med Chem Lett, 2009).
